# Compounds with a hit are over-represented: about 2.5% of the library has one in this group of screens.
# TbMetRS inhib – Trypanosoma brucei MetRS inhibition | purified T. brucei MetRS, ATP depletion, Kinase-Glo luminescence | inhibition, % at 11.9 µM | actives 0.4% (n = 360,000) | AID 624268;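 active = inhibition above a per-plate cutoff of the control wells' mean inhibition plus 3 SD, cut at about 5.5% in these data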;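 note: 0% = DMSO wells median and 100% = median of wells with control inhibitor compound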
#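 Dosing: 11.9 µM compound single dose, 0.9% DMSO; Assay system: purified T. brucei MetRS enzyme; Measured by: Kinase-Glo luciferase luminescence reporting remaining unconsumed ATP; Schedule: 15 min plus 2 h at 25 °C.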
# NALP1 yeast inh – NALP1 inhibition | S. cerevisiae NALP1/ASC/caspase-1 growth, X-gal OD620, 72 h | actives 0.61% (n = 280,000) | inhibition, % at 10 µM | AID 2071; in the data active = inhibition mostly above about 24%, no sharp cut-off; inactive = mostly below about 32%
# NALP3 yeast inh – NALP3 inhibition in yeast; actives 0.39% (n = 330,000); Yeast reconstituted NLRP3/ASC/caspase-1, beta-gal luminescence, 24 h; inhibition, % at 10 µM;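 active = inhibition of 50% or more; inactive = inhibition below 50%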;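 note: plate controls were induced DMSO wells for no effect and uninduced yeast grown without galactose for full effect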
# MC4R antagonist – antagonists of human melanocortin 4 receptor (MC4R). inhibition, % at 6.5 µM. actives 0.48% (n = 360,000). P32245. MC4R-expressing cells, MTII-stimulated cAMP, LANCE TR-FRET;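 active = inhibition above its plate's cutoff, the mean of tested wells on that plate plus 3 SD, cut at about 29% in these data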;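 note: 0% = Melanotan II alone and 100% = Melanotan II plus saturating MCL0020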
# Target sequence (P32245 whole entry, looked up): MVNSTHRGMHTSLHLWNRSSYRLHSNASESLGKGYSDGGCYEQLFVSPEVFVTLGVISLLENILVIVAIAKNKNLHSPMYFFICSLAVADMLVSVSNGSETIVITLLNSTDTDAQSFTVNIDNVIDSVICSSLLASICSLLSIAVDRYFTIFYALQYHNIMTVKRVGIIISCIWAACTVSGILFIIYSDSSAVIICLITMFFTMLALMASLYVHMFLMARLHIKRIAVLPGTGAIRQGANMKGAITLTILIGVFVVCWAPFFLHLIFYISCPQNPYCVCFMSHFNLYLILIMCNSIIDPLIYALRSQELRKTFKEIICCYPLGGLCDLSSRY
#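 system = U2OS cells with stable human MC4R expression | also added = Melanotan II challenge after compound preincubation | dosing = one concentration, 6.5 µM nominal | incubation = compound 30 min, challenge 1 h, detection 1 h | measured by = TR-FRET with Eu-cAMP and labeled anti-cAMP, 671 nm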
# MC4R ag barr – human MC4R agonism via beta-arrestin; P32245; U2OS MC4R beta-arrestin complementation, luminescence; percent of melanotan II response, DMSO zero; activation, % at 8.9 µM; actives 0.98% (n = 360,000); AID 540308;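 active = activation above a per-plate cutoff, the mean activation of sample wells on that plate plus 3 SD, cut at about 8% in these data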
# A1 inh – inhibitors of the anti-apoptotic protein A1, read as caspase activation. MEF A1-2A-BIM cells, Caspase-Glo 3/7 luminescence, 3 h; percent of clofoctol response, vehicle zero. caspase activation, % (test concentration not listed). actives 0.066% (n = 330,000);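 active = over half of replicate activation scores above 10%, or exactly half above 10 with the replicate mean above 10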
# * = called active by the depositor; . = not tested or not shown.
SMILES,TbMetRS inhib,NALP1 yeast inh,NALP3 yeast inh,MC4R antagonist,MC4R ag barr,A1 inh
CC(C)[C@H](NC(=O)N1c2ccccc2NC(=O)[C@@H]1C(C)C)C(=O)N[C@H](Cc1ccccc1)C(=O)O,-1,7,9,0,-1,1
CN(C)/N=C/C=C1\CC/C(=C\c2ccc(F)c(F)c2)C1=O,1,.,15,13,1,2
NC(=O)c1ccccc1NC(=O)COC(=O)C1(c2ccccc2)CC1,-1,.,19,-7,0,0
COc1ccc2nc(NC(=O)c3ccccc3[N+](=O)[O-])sc2c1,0,30*,6,9,-3,-2
COc1cc(NC(=O)c2cc(-c3ccc4c(c3)OCO4)on2)cc(OC)c1OC,0,8,11,15,8.8*,0
c1ccc(Cn2c(-c3ccccc3)nc3nc4ccccc4nc32)cc1,0,21,4,0,9.3*,-1
O=C(Nc1cccc([N+](=O)[O-])c1)c1ccc(CSc2ccccc2)cc1,-1,13,-10,4,15*,-1
COc1ccc(C(=O)NC2CC2)cc1OC1CCN(C(C)CSC)CC1 (centres undefined),0,19,2,6,-2,0
O=C(c1cccnc1Cl)N1CCOCC1,0,-4,7,2,-1,1
CCCNC(=O)C1(C)CCN(C(=O)c2cc(F)cc(F)c2)C1 (centres undefined),0,.,.,10,-1,.
CCOc1ccc(Cl)cc1S(=O)(=O)n1cnc2cc(C)c(C)cc21,-1,41*,19,-4,-2,0
Cc1ccc(S(=O)(=O)NC(=O)C2(C)CCN2C(=O)CC2CCCCC2)nc1 (centres undefined),0,.,.,-1,-2,.
O=C1NC(=O)c2cc(Br)cc3cccc1c23,0,5,15,-10,8.9*,1
C=CC(=O)N1CCCC(Nc2nc(Nc3ccc(N(C)C(=O)CC)cc3C)nc3nc[nH]c23)C1 (centres undefined),0,.,1,8,-1,-1
CCC(C)(C)NC(=O)Cc1ccccc1OC,0,41*,12,5,-1,1
CCOC(=O)c1cc(S(=O)(=O)NC2CCC(C)CC2)cn1C (centres undefined),0,-5,16,5,1,0
Cc1ccc(C(=O)NC(=S)Nc2ccc(Oc3ccc(Cl)cc3)cc2)cc1,2,0,20,5,2,0
COc1ccccc1-c1cc(C(F)(F)F)c(C#N)c(=O)[nH]1,2,-3,5,7,1,-1
Cc1csc(NC(=O)C(CC(C)C)NS(=O)(=O)c2ccc3c(c2)oc(=O)n3C)n1 (centres undefined),0,46*,19,4,0,1
O=C(CSc1ccc(C(F)(F)F)cc1[N+](=O)[O-])Nc1ccccc1,7.6*,1,20,1,4,0
Oc1ccccc1C1=Nc2ccccc2N=C(c2ccco2)C1,0,10,3,1,8.5*,0
CNc1cc(CSC)nc(SCc2ccc(Cl)cc2Cl)n1,2,33*,41,-15,-1,0
CCOCCCNc1nc2ccccc2[nH]1,8.2*,10,-3,-1,-1,0
CCCCCCc1c(O)nc(SCC(=O)O)[nH]c1=O,0,33*,.,1,-1,0
COc1cc(CNC(=O)Nc2nc(C(N)Cc3ccc(Cl)cc3)cs2)cc(OC)c1OC (centres undefined),0,.,.,5,5,.
COc1cccc(OCCn2cccc2/C=C2/C(=N)N3OC(C)=CC3=NC2=O)c1,-1,9,43,2,1,0
Cc1ccc(NC(=O)C2CCCN2C(=O)c2cccs2)cc1C (centres undefined),0,.,9,1,-2,0

# Source: PubChem (several laboratories)
